Results reported in ChEMBL document CHEMBL1135921, “Potent, orally active heterocycle-based combretastatin A-4 analogues: synthesis, structure-activity relationship, pharmacokinetics, and in vivo antitumor activity evaluation” (J Med Chem, 2002).
pIC50: −log10 of the molar value.

Experiments:
[1] = tested on: HCT-15; experiment: Inhibition of human HCT-15 (human colon adenocarcinoma, MDR positive) cell growth; type: functional, cell-based
Method in brief: (§1)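 Sulforhodamine B assay following the NCI protocol. HCT-15 and NCI-H460 cells were exposed to final concentrations of 10^-11 to 10^-4 M and grown for 48 h at 37 °C in 5% CO2. […] Cells were TCA-fixed and stained, dye was solubilized in Tris, and absorbance was read. IC50 came from nonlinear regression as the geometric mean of at least two independent runs.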

[2] = biological target: Tubulin beta chain (Bos taurus, UniProt Q6B856); experiment: Concentration needed to inhibit tubulin polymerization by 50%; type: functional
Method in brief: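 Microtubule protein was purified from bovine brain, or purified tubulin in glycerol was used. Tubulin, buffer and GTP were prechilled to 4 °C, then added to wells containing drug or solvent. Polymerization ran at 37 °C, with light scattering followed at 340 nm for 30 min. The degree of polymerization was taken from the AUC of the profile. IC50 came from nonlinear regression as the geometric mean of at least two independent runs.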

[3] = tested on: NCI-H460; experiment: Inhibition of human NCI-H460 (human lung large cell carcinoma, MDR negative) cell growth; type: functional, cell-based; method in brief: as §1
[4] = Maximum concentration of compound present in plasma measured; type: ADME, organism-based
Method in brief: (§2)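 Two animals were used in each dosing group, each given 5 mg/kg either orally or iv. Plasma Cmax, oral AUC and bioavailability are the average of the two animals.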

[5] = Bioavailability; type: ADME, organism-based; conditions: eutheria, in vivo; method in brief: as §2
[6] = The oral Area under the plasma concentration curve(AUC) measured;when administered as perorally; type: ADME; method in brief: as §2
[7] = The oral Area under the plasma concentration curve(AUC) measured;when administered perorally; type: ADME; method in brief: as §2
[8] = Oral bioavailability in mouse; type: ADME, organism-based; conditions: in vivo; method in brief: as §2
[9] = Oral bioavailability in dog; type: ADME, organism-based, Canis lupus familiaris; conditions: in vivo; method in brief: as §2
[10] = Oral bioavailability in monkey; type: ADME, organism-based; conditions: primates, in vivo; method in brief: as §2

Sequence of Tubulin beta chain (Q6B856 whole entry): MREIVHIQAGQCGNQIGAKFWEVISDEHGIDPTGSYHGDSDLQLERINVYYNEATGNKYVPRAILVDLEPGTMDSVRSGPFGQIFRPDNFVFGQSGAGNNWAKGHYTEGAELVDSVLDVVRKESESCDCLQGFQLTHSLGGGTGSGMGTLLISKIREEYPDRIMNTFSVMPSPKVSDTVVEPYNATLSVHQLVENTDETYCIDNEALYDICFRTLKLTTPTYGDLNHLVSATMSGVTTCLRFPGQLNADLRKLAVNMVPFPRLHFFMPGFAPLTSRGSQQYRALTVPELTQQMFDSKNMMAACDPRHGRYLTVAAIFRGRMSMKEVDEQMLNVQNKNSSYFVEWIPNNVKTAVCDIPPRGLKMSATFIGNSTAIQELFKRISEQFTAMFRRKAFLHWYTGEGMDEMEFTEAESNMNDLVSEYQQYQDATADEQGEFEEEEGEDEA

Row | SMILES | pIC50 [1] | pIC50 [2] | pIC50 [3] | Cmax [4] | bioavailability [5] | AUC [6] | AUC [7] | bioavailability [8] | bioavailability [9] | bioavailability [10]
1 | COc1cc(-n2cncc2-c2ccc3c(c2)CCN3C)cc(OC)c1OC | 7.24 | 4.32 | 6.82 | – | – | – | – | – | – | –
2 | COc1ccc(-c2ocnc2-c2cc(OC)c(OC)c(OC)c2)cc1N | 7.96 | 6.04 | 8.04 | 22 ng/mL | 0.5% | 12 ng·h/mL | – | – | – | –
3 | COc1ccc(-c2[nH]cnc2-c2cc(OC)c(OC)c(OC)c2)cc1N | 8.09 | 6.17 | 8.07 | < 74 ng/mL | 45% | – | < 218 ng·h/mL | – | – | –
4 | COc1cc(-c2ncn(C)c2-c2ccc3ccn(C)c3c2)cc(OC)c1OC | 7.70 | 5.70 | 7.49 | 169 ng/mL | 32% | – | 461 ng·h/mL | 24.2% | 44.5% | 12.5%
5 | COc1cc(-n2cncc2-c2ccc(N(C)C)cc2)cc(OC)c1OC | 7.44 | 4.64 | 7.10 | – | – | – | – | – | – | –
6 | COc1ccc(-c2[nH]cnc2-c2cc(OC)c(OC)c(OC)c2)cc1O | 8.00 | 6.14 | 7.96 | – | – | – | – | – | – | –
7 | COc1ccc(-c2ncn(C)c2-c2cc(OC)c(OC)c(OC)c2)cc1N | 7.10 | – | 7.47 | 623 ng/mL | 29.9% | – | 1500 ng·h/mL | – | – | –
8 | COc1cc(-c2[nH]c(-c3ccoc3)nc2-c2ccc(N(C)C)cc2)cc(OC)c1OC | 7.17 | – | 6.72 | – | – | – | – | – | – | –
9 | COc1cc(-c2nccnc2-c2ccc(N(C)C)cc2)cc(OC)c1OC | 6.52 | – | 6.15 | – | – | – | – | – | – | –
10 | COc1cc(-n2cncc2-c2ccc3[nH]ccc3c2)cc(OC)c1OC | 6.46 | 4.15 | 6.27 | – | – | – | – | – | – | –
11 | COc1cc(-c2ncn(C)c2-c2cc(Cl)c3c(ccn3C)c2)cc(OC)c1OC | 7.92 | – | 7.92 | 130 ng/mL | 10.2% | – | 220 ng·h/mL | – | – | –
12 | COc1ccc(-c2cncn2-c2cc(OC)c(OC)c(OC)c2)cc1N | 7.16 | 5.11 | 7.20 | – | – | – | – | – | – | –
13 | COc1cc(-c2[nH]cnc2-c2ccc3ccn(C)c3c2)cc(OC)c1OC | 8.77 | 5.96 | 8.74 | < 10 ng/mL | 0.31% | – | 14.2 ng·h/mL | – | – | –

Continued by rising pIC50 [1], values first:

Row | pIC50 [1] | pIC50 [2] | pIC50 [3] | Cmax [4] | bioavailability [5] | AUC [6] | AUC [7] | bioavailability [8] | bioavailability [9] | bioavailability [10] | SMILES
14 | 5.14 | – | 5.07 | – | – | – | – | – | – | – | COc1cc(-n2cncc2-c2ccc(N)cc2)cc(OC)c1OC
15 | 6.48 | 3.89 | 6.23 | < 10 ng/mL | 0.01% | – | – | – | – | – | COc1cc(-c2cncn2-c2ccc(N(C)C)cc2)cc(OC)c1OC
16 | 6.66 | 4.51 | 6.77 | 3860 ng/mL | 82.3% | – | 10800 ng·h/mL | 89.7% | 45.8% | 91.2% | COc1ccc(-c2c(-c3cc(OC)c(OC)c(OC)c3)ncn2C)cc1N
17 | 7.05 | 5.12 | 7.21 | – | – | – | – | – | – | – | COc1ccc(-c2cncn2-c2cc(OC)c(OC)c(OC)c2)cc1O
18 | 7.10 | 4.46 | 6.57 | – | – | – | – | – | – | – | COc1cc(-n2ccnc2-c2ccc(N(C)C)cc2)cc(OC)c1OC
19 | 7.12 | – | 7.28 | – | – | – | – | – | – | – | COc1ccc(-c2ncoc2-c2cc(OC)c3c(c2)OCO3)cc1N
20 | 7.55 | – | 7.48 | – | – | – | – | – | – | – | COc1ccc(-c2ccnn2-c2cc(OC)c(OC)c(OC)c2)cc1N
21 | 7.57 | – | 7.64 | 209 ng/mL | 12.3% | – | 340 ng·h/mL | – | – | – | COc1cc(-c2ncn(C)c2-c2cc(F)c3c(ccn3C)c2)cc(OC)c1OC
22 | 7.57 | – | 7.29 | 70 ng/mL | 2.5% | – | 112 ng·h/mL | – | – | – | COc1cc(-c2c(-c3ccc4c(ccn4C)c3)ncn2C)cc(OC)c1OC
23 | 7.74 | 6.06 | 7.39 | – | – | – | – | – | – | – | COc1cc(-c2ncoc2-c2ccc(N(C)C)cc2)cc(OC)c1OC
24 | 7.82 | – | 7.46 | – | – | – | – | – | – | – | COc1ccc(-c2nc(C)oc2-c2cc(OC)c(OC)c(OC)c2)cc1O
25 | 7.85 | 5.74 | 7.72 | – | – | – | – | – | – | – | COc1cc(-n2cncc2-c2ccc3c(ccn3C)c2)cc(OC)c1OC
26 | 8.11 | 5.55 | 8.14 | – | – | – | – | – | – | – | COc1ccc(-c2[nH]cnc2-c2cc(OC)c(OC)c(OC)c2)cc1
27 | 8.13 | 6.10 | 7.92 | – | – | – | – | – | – | – | COc1cc(-c2ncoc2-c2ccc3c(ccn3C)c2)cc(OC)c1OC
28 | 8.14 | – | 7.96 | – | 0% | – | – | – | – | – | COc1ccc(-c2ncoc2-c2cc(OC)c(OC)c(OC)c2)cc1N
29 | 8.36 | 5.43 | 8.70 | 15.1 ng/mL | 1.3% | – | 16.2 ng·h/mL | – | – | – | COc1cc(-c2[nH]cnc2-c2ccc(N(C)C)cc2)cc(OC)c1OC
30 | 8.42 | – | 8.42 | – | – | – | – | – | – | – | COc1ccc(-c2[nH]cnc2-c2cc(OC)c(OC)c(OC)c2)cc1F
31 | 8.66 | 6.01 | 8.64 | – | – | – | – | – | – | – | COc1ccc(-c2ocnc2-c2cc(OC)c(OC)c(OC)c2)cc1O
